Experiments:
Streptococcus pneumoniae [1] = assay: Antibacterial activity against macrolide-resistant Streptococcus pneumoniae 24 harboring erm(B) gene after 14 passages and 10 compound-free subculturing by retest method; assay type: functional; conditions: Streptococcus pneumoniae, 24; read-out: MIC
In short: (§1)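 Multistep selection by daily serial passage in subinhibitory drug concentrations. Medium was cation-adjusted Mueller-Hinton broth plus 5% lysed horse blood. Each day the next inoculum came from the tube 1–2 dilutions below the MIC whose turbidity matched the growth control, for up to 50 days. Clone MICs by CLSI macrodilution; identity to the parent confirmed by SmaI PFGE.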

Streptococcus pyogenes [2] = assay: Antibacterial activity against macrolide-resistant Streptococcus pyogenes 2094 harboring erm(A) gene after 5 passages and 10 compound-free subculturing by retest method
Streptococcus pneumoniae [3] = assay: Antibacterial activity against macrolide-resistant Streptococcus pneumoniae 1635 harboring erm(A) gene after 32 passages and 10 compound-free subculturing by retest method; assay type: functional; in short: as §1
Streptococcus pyogenes [4] = assay: Antibacterial activity against macrolide-susceptible Streptococcus pyogenes 2132 after overnight incubation by agar dilution method
Streptococcus pneumoniae [5] = assay: Antibacterial activity against macrolide-susceptible Streptococcus pneumoniae 1077 after 29 passages and 10 compound-free subculturing by retest method; assay type: functional
Streptococcus pneumoniae [6] = assay: Antibacterial activity against Streptococcus pneumoniae harboring mef(A) gene after overnight incubation by agar dilution method; assay type: functional
In short: (§2)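 Clinical isolates collected 1998–2008, with macrolide-resistance genes confirmed by PCR. MICs by agar dilution on Mueller-Hinton agar with 5% sheep blood. Inoculum 10^4 CFU/spot, incubated overnight at 35°C in ambient air. S. pneumoniae ATCC 49619 was the quality-control strain in every run.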

Streptococcus pneumoniae [7] = assay: Antibacterial activity against macrolide-resistant Streptococcus pneumoniae 3665 harboring mef(A) gene after overnight incubation by agar dilution method; assay type: functional
Streptococcus pneumoniae [8] = assay: Antibacterial activity against macrolide-resistant Streptococcus pneumoniae 1076 harboring erm(B) and mef(A) gene after 18 passages and 10 compound-free subculturing by retest method; assay type: functional; in short: as §1
Streptococcus pneumoniae [9] = assay: Antibacterial activity against macrolide-susceptible Streptococcus pneumoniae 7127 harboring S20N mutation in L4 ribosomal protein and A105V mutation in L22 ribosomal protein after overnight incubation by agar dilution method; assay type: functional
Streptococcus pyogenes [10] = assay: Antibacterial activity against macrolide-resistant Streptococcus pyogenes 237 harboring mutation in L4 ribosomal protein after overnight incubation by agar dilution method
Streptococcus pneumoniae [11] = assay: Antibacterial activity against penicillin-susceptible Streptococcus pneumoniae after overnight incubation by agar dilution method; assay type: functional
In short: (§3)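 Agar dilution on Mueller-Hinton agar supplemented with 5% sheep blood. Inoculum 10^4 CFU/spot, incubated overnight at 35°C in ambient air. Test strains were clinical pneumococcal isolates. S. pneumoniae ATCC 49619 was included as the quality control strain in each run. MIC range, MIC50 and MIC90 were reported for each susceptibility category.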

Streptococcus pneumoniae [12] = assay: Antibacterial activity against macrolide-resistant Streptococcus pneumoniae 3009 harboring mutation in 23S rRNA after 25 passages and 10 compound-free subculturing by retest method; assay type: functional
Streptococcus pneumoniae [13] = assay: Antibacterial activity against penicillin-resistant Streptococcus pneumoniae after overnight incubation by agar dilution method; assay type: functional; in short: as §3
Streptococcus pyogenes [14] = assay: Antibacterial activity against macrolide-resistant Streptococcus pyogenes harboring erm(B) gene after overnight incubation by agar dilution method; assay type: functional
In short: (§4)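 Agar dilution MICs on Mueller-Hinton agar with 5% sheep blood. Inoculum 10^4 CFU/spot, incubated overnight at 35°C in ambient air. Clinical S. pneumoniae or group A streptococcal isolates; resistance genotypes (erm(B), erm(A), mef(A)/mef(E)) were assigned by PCR. S. pneumoniae ATCC 49619 served as QC strain in each run. Range, MIC50 and MIC90 reported per phenotype group.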

Streptococcus pneumoniae [15] = assay: Antibacterial activity against macrolide-susceptible Streptococcus pneumoniae 1077 after 15 passages and 10 compound-free subculturing by retest method; assay type: functional
Streptococcus pneumoniae [16] = assay: Antibacterial activity against Streptococcus pneumoniae harboring mutation in 23S rRNA after overnight incubation by agar dilution method; assay type: functional; in short: as §2
Streptococcus pneumoniae [17] = assay: Antibacterial activity against Streptococcus pneumoniae harboring erm(B) and mef(A) gene after overnight incubation by agar dilution method; assay type: functional; in short: as §2
Streptococcus pneumoniae [18] = assay: Antibacterial activity against macrolide-susceptible Streptococcus pneumoniae 1077 after 43 passages and 10 compound-free subculturing by retest method; assay type: functional
Streptococcus pyogenes [19] = assay: Antibacterial activity against Streptococcus pyogenes harboring mef(A) gene after overnight incubation by agar dilution method; assay type: functional; in short: as §2
Streptococcus pyogenes [20] = assay: Antibacterial activity against macrolide-resistant Streptococcus pyogenes 2011 harboring mef(A) gene after overnight incubation by agar dilution method
Streptococcus pyogenes [21] = assay: Antibacterial activity against macrolide-resistant Streptococcus pyogenes 2368 harboring erm(B) gene after 18 passages and 10 compound-free subculturing by retest method
Streptococcus pyogenes [22] = assay: Antibacterial activity against macrolide-resistant Streptococcus pyogenes 2094 harboring erm(A) gene after 22 passages and 10 compound-free subculturing by retest method
Streptococcus pneumoniae [23] = assay: Antibacterial activity against macrolide-resistant Streptococcus pneumoniae 2686 harboring mutation in L4 ribosomal protein after 22 passages and 10 compound-free subculturing by retest method; assay type: functional
Streptococcus pyogenes [24] = assay: Antibacterial activity against macrolide-resistant Streptococcus pyogenes 2094 harboring erm(A) gene after 43 passages and 10 compound-free subculturing by retest method
Streptococcus pneumoniae [25] = assay: Antibacterial activity against macrolide-susceptible Streptococcus pneumoniae 7127 harboring S20N mutation in L4 ribosomal protein and A105V mutation in L22 ribosomal protein after 29 passages and 10 compound-free subculturing by retest method; assay type: functional
Streptococcus pyogenes [26] = assay: Antibacterial activity against macrolide-resistant Streptococcus pyogenes 2094 harboring erm(A) gene after 34 passages and 10 compound-free subculturing by retest method
Streptococcus pneumoniae [27] = assay: Antibacterial activity against macrolide-resistant Streptococcus pneumoniae 3665 harboring mef(A) gene after 14 passages and 10 compound-free subculturing by retest method; assay type: functional
Streptococcus pneumoniae [28] = assay: Antibacterial activity against macrolide-resistant Streptococcus pneumoniae 2686 harboring mutation in L4 ribosomal protein after overnight incubation by agar dilution method; assay type: functional
Streptococcus pyogenes [29] = assay: Antibacterial activity against macrolide-resistant Streptococcus pyogenes 2011 harboring mef(A) gene after 35 passages and 10 compound-free subculturing by retest method
Streptococcus pneumoniae [30] = assay: Antibacterial activity against macrolide-susceptible Streptococcus pneumoniae after overnight incubation by agar dilution method; assay type: functional; in short: as §4
Streptococcus pneumoniae [31] = assay: Antibacterial activity against Streptococcus pneumoniae harboring mutation in L4 ribosomal protein after overnight incubation by agar dilution method; assay type: functional; in short: as §2
Streptococcus pneumoniae [32] = assay: Antibacterial activity against Streptococcus pneumoniae harboring erm(A) gene after overnight incubation by agar dilution method; assay type: functional; in short: as §2
Streptococcus pneumoniae [33] = assay: Antibacterial activity against macrolide-resistant Streptococcus pneumoniae 1635 harboring erm(A) gene after 49 passages and 10 compound-free subculturing by retest method; assay type: functional; in short: as §1
Streptococcus pneumoniae [34] = assay: Antibacterial activity against macrolide-resistant Streptococcus pneumoniae harboring erm(B) gene after overnight incubation by agar dilution method; assay type: functional; in short: as §4
[35] = Streptococcus pneumoniae, 3665, read-out: MIC

CCC[C@@H]1C[C@@H](C(=O)N[C@@H]([C@H]2O[C@H](SC)[C@H](O)[C@@H](O)[C@H]2O)[C@H](C)Cl)N(C)C1 [CLINDAMYCIN]
0.016 µg/mL: MIC (Streptococcus pneumoniae [7])
4 µg/mL: MIC (Streptococcus pneumoniae [5])
8 µg/mL: MIC (Streptococcus pneumoniae [15])
> 64 µg/mL: MIC (Streptococcus pneumoniae [1]) | MIC (Streptococcus pneumoniae [8]) | MIC90 (Streptococcus pneumoniae [11]) | MIC50 (Streptococcus pyogenes [14]) | MIC90 (Streptococcus pyogenes [14]) | MIC (Streptococcus pyogenes [21]) | MIC (Streptococcus pyogenes [22]) | MIC (Streptococcus pyogenes [26]) | MIC50 (Streptococcus pneumoniae [34])
0.06 µg/mL: MIC (Streptococcus pyogenes [2]) | MIC (Streptococcus pyogenes [4]) | MIC50 (Streptococcus pneumoniae [6]) | MIC90 (Streptococcus pneumoniae [6]) | MIC (Streptococcus pyogenes [10]) | MIC50 (Streptococcus pneumoniae [11]) | MIC50 (Streptococcus pneumoniae [13]) | MIC50 (Streptococcus pneumoniae [17]) | MIC50 (Streptococcus pyogenes [19]) | MIC (Streptococcus pyogenes [20]) | MIC (Streptococcus pyogenes [24]) | MIC (Streptococcus pneumoniae [25]) | MIC (Streptococcus pyogenes [29]) | MIC90 (Streptococcus pneumoniae [30]) | MIC50 (Streptococcus pneumoniae [31])
0.25 µg/mL: MIC (Streptococcus pneumoniae [33])
1 µg/mL: MIC (Streptococcus pneumoniae [12])
0.125 µg/mL: MIC90 (Streptococcus pyogenes [19]) | MIC90 (Streptococcus pneumoniae [31]) | MIC (Streptococcus pneumoniae [32])
0.03 µg/mL: MIC (Streptococcus pneumoniae [3]) | MIC (Streptococcus pneumoniae [9]) | MIC (Streptococcus pneumoniae [16]) | MIC (Streptococcus pneumoniae [18]) | MIC (Streptococcus pneumoniae [23]) | MIC (Streptococcus pneumoniae [27]; [35]) | MIC (Streptococcus pneumoniae [28]) | MIC50 (Streptococcus pneumoniae [30])

CC[C@H]1OC(=O)[C@H](C)[C@@H](O[C@H]2C[C@@](C)(OC)[C@@H](O)[C@H](C)O2)[C@H](C)[C@@H](O[C@@H]2O[C@H](C)C[C@H](N(C)C)[C@H]2O)[C@](C)(OC)C[C@@H](C)C(=O)[C@H](C)[C@@H](O)[C@]1(C)O [CLARITHROMYCIN]
16 µg/mL: MIC50 (Streptococcus pneumoniae [13]) | MIC50 (Streptococcus pneumoniae [31])
64 µg/mL: MIC (Streptococcus pneumoniae [12])
2 µg/mL: MIC50 (Streptococcus pneumoniae [6]) | MIC (Streptococcus pneumoniae [7]) | MIC (Streptococcus pneumoniae [27])
0.25 µg/mL: MIC (Streptococcus pyogenes [10]) | MIC (Streptococcus pneumoniae [32])
4 µg/mL: MIC90 (Streptococcus pneumoniae [6]) | MIC50 (Streptococcus pyogenes [19]) | MIC (Streptococcus pyogenes [20]) | MIC (Streptococcus pneumoniae [27]; [35]) | MIC (Streptococcus pyogenes [29])
0.06 µg/mL: MIC (Streptococcus pneumoniae [18]) | MIC90 (Streptococcus pneumoniae [30])
8 µg/mL: MIC (Streptococcus pneumoniae [16]) | MIC90 (Streptococcus pyogenes [19]) | MIC (Streptococcus pyogenes [22]) | MIC (Streptococcus pyogenes [24]) | MIC (Streptococcus pneumoniae [28])
32 µg/mL: MIC (Streptococcus pneumoniae [23]) | MIC90 (Streptococcus pneumoniae [31])
0.03 µg/mL: MIC (Streptococcus pyogenes [4]) | MIC (Streptococcus pneumoniae [9]) | MIC50 (Streptococcus pneumoniae [30])
0.5 µg/mL: MIC (Streptococcus pneumoniae [25])
> 64 µg/mL: MIC (Streptococcus pneumoniae [1]) | MIC (Streptococcus pneumoniae [5]) | MIC (Streptococcus pneumoniae [8]) | MIC90 (Streptococcus pneumoniae [11]) | MIC50 (Streptococcus pyogenes [14]) | MIC90 (Streptococcus pyogenes [14]) | MIC (Streptococcus pneumoniae [15]) | MIC50 (Streptococcus pneumoniae [17]) | MIC (Streptococcus pyogenes [21]) | MIC (Streptococcus pneumoniae [33]) | MIC50 (Streptococcus pneumoniae [34])
1 µg/mL: MIC (Streptococcus pyogenes [2]) | MIC (Streptococcus pneumoniae [3]) | MIC50 (Streptococcus pneumoniae [11]) | MIC (Streptococcus pyogenes [26])
